STAT3 act – activators of IL-6 induced STAT3 signaling. U3A cells, IL-6 STAT3-luciferase reporter, luminescence; 100% = signal with IL-6 EC80 alone. activation (% of control), % at 5.6 µM. 190,000 compounds, 0.91% hits. AID 871;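 active = activation above the screen-wide mean of compound activation plus 3 SD, cut at about 130% in these data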;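 note: 0% = background luminescence of wells with medium and substrate only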
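Test system: STAT3-luciferase reporter U3A cells; Detection: reporter luminescence signal; Times: 1 h compound pre-exposure, 6 h IL-6 stimulation, 37 °C; Benchmarks: IL-6-only high control; Also added: IL-6 stimulus at 33 ng/mL final.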
NF-kB neuron act – NF-kB expression increase, human neuronal cells | AID 1239 | NF-kB reporter expression; hits give high values | fold change at 12.5 µM | 190,000 compounds, 1.6% hits; in the data active = fold change above about 3.3
STAT1 act – STAT1 signaling activation | NIH 3T3 STAT1-luciferase reporter, IFN-gamma, luminescence; 100% = IFN-gamma alone, no compound | activation (% of control), % at 5.5 µM | 200,000 compounds, 2.6% hits;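 active = activation above the screen-wide mean activation plus 3 SD, cut at about 130% in these data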;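 note: raw ratio to IFN-gamma control signal so 100% means no change and 0% no light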
APP 5'UTR act – activates APP 5'UTR luciferase reporter. 190,000 compounds, 1% hits. SH-SY5Y APP 5'UTR luciferase reporter, luminescence; zero percent = DMSO vehicle wells. activation, % at 2 µM;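 active = activation above a set limit, based on mean plus 3 SD of controls, cut at about 140% in these data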
STAT3 inh – reduces IL-6 driven STAT3 reporter signal. U3A cells, IL-6 STAT3-luciferase reporter, luminescence; host cell line lacks STAT1. inhibition, % at 5.5 µM. 190,000 compounds, 0.89% hits. AID 862;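 active = inhibition above the mean inhibition across all screened compounds plus 3 SD, cut at about 44% in these data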;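 note: 0% = DMSO only wells and 100% = 100 µM nifuroxazide control wells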
STAT1 inh – reduces IFN-gamma driven STAT1 reporter signal. NIH 3T3 STAT1-luciferase reporter, luminescence. inhibition, % at 5.5 µM. 200,000 compounds, 0.35% hits;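 active = inhibition above a set limit, the mean inhibition across all tested compounds plus 3 SD, cut at about 34% in these data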;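 note: 0% = IFN-gamma with DMSO and 100% = IFN-gamma with 300 µM nifuroxazide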
The depositor's hits bear a star; . = not tested or not shown. Sampled rows, rich in hits. Any-hit rate of the full collection: about 4.9%.

SMILES | STAT3 act | NF-kB neuron act | STAT1 act | APP 5'UTR act | STAT3 inh | STAT1 inh
C=CCNc1nc(-c2sc(NC(=O)CC)nc2C)cs1 | 135* | 0.92 | 125 | 7 | -37 | -28
O=C(CC(c1ccccc1)c1ccccc1)Nc1ccc(Cl)cn1 | 106 | 1.2 | 94 | 14 | -4 | 6
COc1ccc(NC(=O)NC23CC4CC(CC(C4)C2)C3)cc1OC | 108 | 1.4 | 95 | 7 | 1 | 0
CC(C)CC(=O)NC(=S)Nc1sc2c(c1C(N)=O)CCC2 | 105 | 1.5 | 144* | 55 | -1 | -51
CN(C)c1ccc(C(=O)Nc2nc3c(s2)CCCC3)cc1 | 71 | 1.3 | 119 | 131 | 40 | -21
O=C(Nc1nnc(-c2ccccc2F)s1)C1CCCO1 (configuration not stated) | 93 | 2.9 | 141* | 91 | 12 | -54
CC(=O)c1cccc(NC(=S)NC(=O)c2cccc(Cl)c2)c1 | 103 | 2.1 | 140* | 60 | -5 | -44
Cc1ccc(/C=C2\CCC(C3CCCC3)C2=O)cc1 (configuration not stated) | 107 | 1.6 | 102 | 157* | -3 | -2
CC(C)Oc1ccc(Nc2ncnc3ccccc23)cc1 | 84 | 1.1 | 144* | 88 | 24 | -53
CCCN(CCC)C(C)C(=O)NCC1(c2ccccc2)CCCC1 (configuration not stated) | 103 | 0.72 | 88 | 30 | 4 | 12
CC(=O)c1sc(NC(=O)c2ccccc2)nc1-c1ccccc1 | 87 | 4.9* | 150* | 101 | 17 | -56
Cc1ccc(N2C(=O)CC(c3c[nH]c4ccccc34)C2=O)cc1 (configuration not stated) | 96 | 1.8 | 96 | 1 | 6 | 3
COc1ccccc1NC(=O)Cn1c(CCC(=O)O)ccc1-c1ccccc1 | 105 | 0.93 | 95 | -19 | -2 | 4
O=C(N/N=C/c1ccc(Br)o1)c1ccc2c(c1)OCCO2 | 106 | 3 | 130* | 46 | -10 | -32
COc1ccccc1Nc1nnc(SCc2cc(=O)n3cc(C)ccc3n2)s1 | 90 | 0.37 | 101 | 2 | 15 | -1
COCCn1nnnc1C(CC(C)C)N1CCN(c2cccc(OC)c2)CC1 (configuration not stated) | 112 | 5.8* | 105 | -15 | -7 | -4
Cc1ccc(CSc2nnc(SCC(=O)N/N=C/c3c[nH]c4ccccc34)s2)cc1 | 92 | 1.1 | 131* | -37 | 20 | -35
Cc1ccccc1CN1C(=O)c2ccccc2Sc2ccc(C(=O)O)cc21 | 105 | 1 | 101 | -2 | -4 | -1
Cc1ccc(-n2c(SCC(=O)Nc3cccc(S(N)(=O)=O)c3)nc3ccccc32)cc1 | 98 | 0.77 | 83 | 4 | 2 | 19
COc1ccc(/C(N)=N/OC(=O)CSc2ccccc2)cc1OC | 116 | 2.8 | 145* | 42 | -17 | -47
Cc1nn(-c2ccccc2)c(N)c1N=Nc1cccnc1 | 89 | 2.3 | 133* | 51 | 15 | -37
COc1cc(/C=N/NC(=O)Cn2nnc3ccccc32)ccc1O | 106 | 1.1 | 108 | 13 | 2 | -9
CCn1c(NC(C)=O)nc2ccccc21 | 101 | 1.1 | 101 | 12 | 0 | 2
O=C(O)c1ccc(-c2nc(-c3ccc(Cl)cc3Cl)cs2)cc1 | 132 | 2.1 | 137* | 122 | -20 | -42
CCCCOCCCNc1ncnc2c1[nH]c1ccccc12 | 55 | 0.5 | 62 | -5 | 56* | 41*
SMILES | STAT3 act | NF-kB neuron act | STAT1 act | APP 5'UTR act | STAT3 inh | STAT1 inh
c1ccc(Cc2nn3c(C4COc5ccccc5O4)nnc3s2)cc1 (configuration not stated) | 135* | 1.7 | 104 | 15 | -41 | -5
COc1ccc(NC(=O)/C=C/c2ccc(F)cc2)cn1 | 96 | 2 | 136* | 19 | 7 | -40
CC(=O)Nc1ccc2nc(-c3ccc(Br)o3)[nH]c2c1 | 103 | 1.5 | 133* | 72 | -4 | -37
Cc1cccc(/C(N)=N/OC(=O)COc2ccccc2Cl)c1 | 103 | 1.7 | 135* | 49 | 1 | -40
COC(=O)c1ccc(NC(=S)NC2c3ccccc3CC2O)cc1 (configuration not stated) | 92 | 4* | 99 | 4 | 12 | 0
Cc1cc(C)nc(SC2=CS(=O)(=O)c3ccccc32)n1 | 82 | 1 | 78 | -8 | 26 | 24
O=C(NC(=S)Nc1nc2ccccc2s1)c1cccs1 | 151* | 2.5 | 133* | 145* | -66 | -37
CCOc1cc(C(=O)N/N=C\c2cn(CC)nc2C)cc(OCC)c1OCC | 109 | 0.91 | 96 | 1 | -13 | 5
Cc1cccc(-c2nc(CS(=O)CC(=O)NC3CCCC3)c(C)o2)c1 (configuration not stated) | 98 | 1.1 | 106 | 7 | 8 | -6
O=C(NCc1ccco1)C(=O)N1CCCC1 | 103 | 1.1 | 108 | -12 | 2 | -10
COc1ccc2oc(=O)c(-c3ccccc3C(=O)N3CCOCC3)cc2c1 | 104 | 0.95 | 90 | -2 | -7 | 11
CCc1ccccc1N(C1=NCCCS1)S(=O)(=O)c1ccc(C(C)(C)C)cc1 | 105 | 0.75 | 96 | 30 | -1 | 5
Cc1noc(N)c1C1(O)C(=O)N(C(C)C)c2ccccc21 (configuration not stated) | 98 | 1.2 | 89 | -1 | 4 | 11
CCOC(=O)C1CCN(C(=O)COc2ccc(Br)cc2C)CC1 | 99 | 1 | 91 | -3 | 6 | 6
CC(=O)n1c(Cl)c(NC(=O)CCl)c2ccccc21 | 93 | 1.1 | 96 | -75 | 16 | 4
CCOC(=O)c1c(N/N=C/c2ccncc2)n[nH]c1C | 93 | 1.2 | 111 | 24 | 13 | -12
Cc1ccc(SCCC(=O)Nc2cccnc2)cc1 | 104 | 1.2 | 99 | 25 | 1 | 1
O=C(CCNS(=O)(=O)c1ccc(Br)s1)NCc1ccc2c(c1)OCO2 | 96 | 1.1 | 94 | 14 | 6 | 5
CCOC(=O)C1(CC2CCCCO2)CCN(Cc2ccc(OC)cc2F)CC1 (configuration not stated) | 102 | 0.81 | 83 | -1 | 3 | 17
CC(C)Oc1ccccc1C1Nc2ccccc2C(=O)N1c1ccc2c(c1)OCCO2 (configuration not stated) | 107 | 4.6* | 116 | 150* | -8 | -17
COC(=O)COc1ccc(C)cc1-n1nc2ccccc2n1 | 107 | 1.1 | 93 | -1 | -5 | 5
CCOC(=O)c1c(C)nc(C)c(C(=O)OCC)c1-c1ccc(O)c(OC)c1 | 104 | 3.8* | 100 | 19 | 7 | -1
Cc1ccc(C(O)c2nc3ccccc3n2C(C)C)cc1 (configuration not stated) | 91 | 0.81 | 98 | -4 | 13 | 2
C/C(=N\NC(=O)c1csc(C)c1C)c1ccc(C)s1 | 106 | 1.2 | 121 | 17 | -11 | -20
Oc1c(C=Nc2ccccc2)sc(=S)n1Cc1ccccc1 | 104 | 1.3 | 104 | 4 | 2 | -4
CCc1cccc(CC)c1NC(=O)/C(C#N)=C/c1ccccc1C(F)(F)F | 101 | 3.4* | 92 | 9 | -6 | 8
Cc1nc(Nc2nc(=O)c3ccccc3n2C)nc2c(C)cccc12 | 142* | . | 99 | 16 | -40 | 1
O=C(Nc1cnc2sccn2c1=O)c1ccc(Cl)cc1Cl | 68 | 1.5 | 132* | 39 | 42 | -35

High-throughput results from PubChem.
